# Screening results from PubChem.
# M5 PAM: human M5 muscarinic receptor positive allosteric modulators, primary screen, CHO-K1 cells, Fluo-8 calcium fluorescence; Muscarinic acetylcholine receptor M5 (Homo sapiens), P08912; CHO-K1 hM5, ACh EC20 PAM; 0% = ACh EC20, 100% = ACh EC100; activation, % at 3 µM; 0.3% of 360,000 active; AID 624038, 2012;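 active = activation above the run cutoff, the mean activation of all test compounds plus 3 SD, cut at about 18% in these data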
# Target sequence (P08912 whole entry, looked up): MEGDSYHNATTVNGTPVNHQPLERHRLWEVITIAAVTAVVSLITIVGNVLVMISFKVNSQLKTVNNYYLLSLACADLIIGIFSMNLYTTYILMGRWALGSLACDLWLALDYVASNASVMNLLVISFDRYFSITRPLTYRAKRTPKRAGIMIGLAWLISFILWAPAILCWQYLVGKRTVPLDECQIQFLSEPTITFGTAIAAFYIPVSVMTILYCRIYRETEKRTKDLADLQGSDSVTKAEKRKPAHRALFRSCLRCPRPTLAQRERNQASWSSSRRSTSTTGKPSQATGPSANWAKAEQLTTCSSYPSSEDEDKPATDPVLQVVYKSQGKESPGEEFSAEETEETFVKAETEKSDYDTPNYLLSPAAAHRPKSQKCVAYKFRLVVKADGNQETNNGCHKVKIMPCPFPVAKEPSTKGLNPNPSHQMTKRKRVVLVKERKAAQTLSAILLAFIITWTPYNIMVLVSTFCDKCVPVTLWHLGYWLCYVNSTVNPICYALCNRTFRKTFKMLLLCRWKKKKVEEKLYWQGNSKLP
#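 system = human M5 receptor in CHO-K1 cells | compound = one concentration, 3 µM final (nominal) | schedule = Post-acetylcholine fluorescence recording 140 s | signal = Fluo-8 calcium dye fluorescence, kinetic read | benchmarks = low control EC20 acetylcholine (0%), high control EC100 acetylcholine (100%) | repeats = singlicate, one well per test compound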
# CHRM4 PAM: human M4 muscarinic receptor positive allosteric modulators, primary screen, CHO-K1 cells, Fluo-8 calcium fluorescence | AID 624126, 2012 | Muscarinic acetylcholine receptor M4 (Homo sapiens), P08173 | CHO-K1 hM4/Gqi5, ACh EC20; 0% = ACh EC20, 100% = maximal ACh | 0.4% of 360,000 active | activation, % at 3 µM;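 active = activation above its plate's cutoff, the mean activation of sample wells plus 3 SD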
# M5 antag: human M5 muscarinic receptor antagonists, primary screen, CHO cells, Fluo-8 calcium fluorescence; Muscarinic acetylcholine receptor M5 (Homo sapiens), P08912; inhibition, % at 3 µM; 0.59% of 360,000 active; CHO-hM5 cells, ACh EC80;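 active = inhibition above a per-plate cutoff, the mean of that plate's test compounds plus 3 SD, cut at about 27% in these data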;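 also: 0% = acetylcholine EC80 with DMSO and 100% = DMSO without agonist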
# CHRM4 antagonist: human M4 muscarinic receptor antagonists, primary screen, CHO cells, Fluo-8 calcium fluorescence. AID 624125, 2012. Muscarinic acetylcholine receptor M4 (Homo sapiens), P08173. 0.73% of 360,000 active. inhibition, % at 3 µM. CHO-hM4 cells, ACh EC80;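 active = inhibition above its plate's cutoff, the mean inhibition of sample wells plus 3 SD, cut at about 27% in these data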;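 also: 0% = acetylcholine EC80 with DMSO and 100% = DMSO without agonist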
# M5 ag: human M5 muscarinic receptor agonists, primary screen, CHO-K1 cells, Fluo-8 calcium fluorescence; AID 624037, 2012; CHO-K1 hM5 cells; 0% DMSO wells, 100% maximal acetylcholine response; activation, % at 3 µM; 0.19% of 360,000 active; Muscarinic acetylcholine receptor M5 (Homo sapiens), P08912;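 active = activation above the run's mean over test compounds plus 3 SD, cut at about 23% in these data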;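 also: signal is peak over basal fluorescence ratio across the kinetic read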
# M4 ag: human M4 muscarinic receptor agonists, primary screen, CHO-K1 cells, Fluo-8 calcium fluorescence | CHO-K1 hM4/Gqi5; vehicle 0%, full acetylcholine response 100% | activation, % at 3 µM | 0.14% of 360,000 active;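 active = activation above the run mean over all test wells plus 3 SD, cut at about 32% in these data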;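 also: peak over basal fluorescence ratio per well then scaled between controls; 0% = DMSO wells and 100% = acetylcholine at EC100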
# Starred values were filed as active, the others as inactive; + = active, no number. The list is not random: actives were taken first. Their share in the collection is about 1.8%.
SMILES,M5 PAM,CHRM4 PAM,M5 antag,CHRM4 antagonist,M5 ag,M4 ag
COc1ccc(CC2=CC(=O)c3ccccc3C2=O)cc1,2,-5,11,33*,7,9
O=C(Nc1cccnc1)c1cc(Br)c(Br)s1,-14,6,4,-28,26*,26
Cn1cc(CNC(=O)C2CCC(=O)N(Cc3ccccc3F)C2)cn1 (stereo not given),8,20*,-9,-11,-4,0
CCNC(=O)c1ccc(CSc2nc3ccccc3s2)cc1,-12,-8,34*,-3,-1,16
COCCNC(=S)N1CCN(c2cccc(C)c2C)CC1,-17,-5,28*,7,1,16
CC(O)CC(=O)OC[C@]12CC[C@H]3[C@@](C)(CC[C@H]4C(C)(C)CCC[C@]34C)[C@@H]1CC(C1=CC(=O)OC1O)O2 (stereo not given in full),-3,-12,13,64*,0,3
O=C(COc1ccc(C(=O)c2ccccc2)cc1)Nc1cccnc1,-15,-6,31*,17,8,20
CCOc1ccccc1C(=O)OCC(=O)NCCNC(=O)COC(=O)c1ccccc1OCC,38*,-3,21,5,2,2
CC1(c2nnc(-c3ccncc3)o2)CC(c2cccc(Cl)c2)=NO1 (stereo not given),1,5,6,-11,3,3
CC1NC(=O)c2cccnc2-n2c1nc1ccccc1c2=O (stereo not given),0,3,-7,-11,0,0
COc1ccccc1NC(=O)C1CCCN(c2nc(C)cc(C)n2)C1 (stereo not given),-7,17*,8,-4,-4,-1
CN1CCc2cc3c(c4c2[C@H]1[C@H](O)c1ccccc1-4)OCO3,2,1,-2,5,-12,-1
COc1cccc(/C=C/C(=O)OCC(=O)c2c(N)n(C)c(=O)n(C)c2=O)c1,-1,12,5,14,6,15
Oc1ccc(C[C@@H]2CNCCN2CCc2cc(C(F)(F)F)cc(C(F)(F)F)c2)cc1,15,25*,-1,15,8,6
Cn1c(=O)c2[nH]c(CCCCc3nc4ccccc4[nH]3)nc2n(C)c1=O,0,0,10,0,0,7
O=C(Nc1ncn[nH]1)c1cccc(F)c1,1,6,3,-4,0,0
Nc1ncnc2c1ncn2[C@@H]1O[C@H](COP(=O)(O)OP(=O)(O)OP(=O)(O)O)[C@@H](O)[C@H]1O,-6,10,-1,-12,46*,96*
O=C1NC(c2cccc(OCc3ccccc3)c2)Nc2ccccc21 (stereo not given),-5,-5,10,3,4,6
O=c1c2ccccc2nc2sc(Nc3cccc(Cl)c3)nn12,20*,-1,-15,7,6,1
CN(C)c1ccc(C=Cc2nccc3ccccc23)cc1,-19,-17,29*,23,29*,36*
COc1cc(C(c2c(C(=O)O)[nH]c3ccccc23)c2c(C(=O)O)[nH]c3ccccc23)ccc1OCc1ccccc1,0,-7,4,4,-5,0
CCC(CC)C(=O)N(C)c1c(C)nc2c(OCc3ccc(OC(F)F)cc3)cccn12,-3,1,-2,-2,-2,2
Brc1cnc(N2CCCC2)nc1N1CCOCC1,-1,11,5,27*,-3,0
CCN1/C(=C/c2sc(-c3ccccc3C)c[n+]2C)Sc2ccccc21,-21,-16,37*,23,-3,11
O=Cc1c[nH]c2ccc(C(=O)c3ccccc3)cc12,3,5,-5,-3,-1,3
SMILES,M5 PAM,CHRM4 PAM,M5 antag,CHRM4 antagonist,M5 ag,M4 ag
Cc1c(NC(=O)Nc2ccc(Cl)c(Cl)c2)c(=O)n(-c2ccccc2)n1C,-15,0,30*,10,0,12
CC1=NN(c2ccccc2)C(=O)/C1=C\C=C1\N(C)c2ccccc2C1(C)C,-7,2,12,4,17,10
NC(=O)CN1CCOCCOCCN(CC(N)=O)CCOCCOCC1,5,3,-5,101*,1,0
CCOC(=O)CC1(CCc2ccccc2)Oc2ccccc2N1S(=O)(=O)c1ccc(C)cc1 (stereo not given),-4,12,-12,-8,1,3
CSc1cccc(CN2CCC(Oc3cccc(C(=O)N4CCCC4)c3)CC2)c1,-15,-11,28*,-3,-8,4
CCc1c(C)c2ccc(OCC(=O)N(C)C)c(C)c2oc1=O,-3,7,-3,-3,1,1
CCOc1ccc(NC(=O)CN2C(=O)S/C(=C/c3cccn3C)C2=O)cc1,-16,-5,28*,1,-4,2
COc1ccc(NC(=O)NC2CCCCCCC2)cc1OC,22*,17,-2,4,-1,3
Nc1cnccc1C(=O)O,-15,3,3,3,24*,5
Cc1cccc(CSc2nncc(=O)[nH]2)c1,-4,15*,-5,-14,1,1
Oc1ccc(C23CCCC2C2(CCCC2)c2ccc(O)cc2O3)c(O)c1 (stereo not given),-22,-14,6,23,18,59*
CCOC(=O)C1CCCN(C(=S)Nc2cccc(Cl)c2)C1 (stereo not given),-12,-4,-2,7,33*,6
COC(=O)[C@@]12C[C@@H](CC(=O)NCCCCc3ccccc3)C(=O)N(Cc3ccco3)C1=CCC(C)(C)C2,4,-3,2,11,-2,11
COc1cc2c(cc1OC)C(=O)CCC2,6,5,13,-8,1,0
O=C1CCC(C(=O)N2CCCO2)CN1Cc1cccc(C(F)(F)F)c1 (stereo not given),19*,19*,-30,-10,-2,2
Cc1nc(Cl)sc1C(=O)O,1,34*,-4,6,-2,1
CCC(C)NC(=O)C1c2ccccc2C(=O)N1Cc1ccc(OC)cc1OC (stereo not given),3,1,-9,-3,2,1
OC1(c2cccc(C(F)(F)F)c2)CCN(Cc2nc(-c3cnccn3)no2)CC1,-3,-3,9,1,-1,2
